Source: ChEMBL document CHEMBL1135670, “Discovery of 8-hydroxyadenines as a novel type of interferon inducer” (2002)

Experiments:
Mus musculus [1] = species on record: Mus musculus; experiment: Minimum effective concentration required for more than 1 IU/mL induction of IFN using mice spleen cells; format: functional; conditions: read-out: MEC
Method in brief: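 Mouse spleen cells incubated with compound; IFN released into medium measured in IU/mL. Value is the minimum effective concentration, the lowest concentration giving more than 1 IU/mL IFN.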

Mus musculus [2] = experiment: Minimum effective dose required for more than 100 IU/mL induction of IFN using mice after peroral administration.; format: functional; conditions: po, read-out: MED
Method in brief: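 Compound dosed orally to mice; IFN measured in plasma in IU/mL. Value is the minimum effective dose in mg/kg, the lowest dose giving more than 100 IU/mL IFN.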

Compound	minimal effective concentration (Mus musculus [1])	minimal effective dose (Mus musculus [2])
COc1ccccc1Cn1c(O)nc2c(N)ncnc21	10 µM	–
Nc1ncnc2c1ncn2Cc1ccccc1 [9-BENZYL-9H-ADENINE]	> 10 µM	–
NNc1nc2c(N)ncnc2n1Cc1ccccc1	> 10 µM	–
CCNc1nc(N)c2nc(O)n(Cc3ccccc3)c2n1	1 µM	–
CCCCn1c(O)nc2c(N)ncnc21	> 10 µM	–
CNc1nc(N)c2nc(O)n(Cc3ccccc3)c2n1	1 µM	–
CSc1nc2c(N)ncnc2n1Cc1ccccc1	> 10 µM	–
CSc1nc(N)c2nc(O)n(Cc3ccccc3)c2n1	0.1 µM	0.1 mg/kg
Nc1ncnc2c1nc(I)n2Cc1ccccc1	> 10 µM	–
Cc1ccc(Cn2c(O)nc3c(N)ncnc32)cc1	10 µM	–
CCCCCSc1nc(N)c2nc(O)n(Cc3ccccc3)c2n1	10 µM	1 mg/kg
CCc1nc(N)c2nc(O)n(Cc3ccccc3)c2n1	1 µM	3 mg/kg
Nc1nc(O)nc2c1nc(O)n2Cc1ccccc1	0.1 µM	1 mg/kg
Nc1ncnc2c1nc(Br)n2Cc1ccccc1	> 10 µM	–
Nc1ncnc2c1nc(O)n2Cc1ccc(F)cc1	10 µM	30 mg/kg
CCSc1nc(N)c2nc(O)n(Cc3ccccc3)c2n1	0.1 µM	0.1 mg/kg
CCCNc1nc(N)c2nc(O)n(Cc3ccccc3)c2n1	0.1 µM	1 mg/kg
CCCCCNc1nc(N)c2nc(O)n(Cc3ccccc3)c2n1	0.1 µM	0.3 mg/kg
COc1nc2c(N)ncnc2n1Cc1ccccc1	> 10 µM	–
Nc1ncnc2c1nc(O)n2Cc1cccc2ccccc12	10 µM	–
COc1nc(N)c2nc(O)n(Cc3ccccc3)c2n1	0.1 µM	> 1 mg/kg
Nc1ncnc2c1nc(S)n2Cc1ccccc1	10 µM	> 30 mg/kg
Nc1ncnc2c1nc(O)n2C1CCCC1	> 10 µM	–
Cc1nc2c(N)ncnc2n1Cc1ccccc1	> 10 µM	–

Compound	minimal effective concentration (Mus musculus [1])	minimal effective dose (Mus musculus [2])
COc1cccc(Cn2c(O)nc3c(N)ncnc32)c1	10 µM	–
Nc1ncnc2c1nc(O)n2Cc1ccccc1	10 µM	30 mg/kg
CCCCc1nc(N)c2nc(O)n(Cc3ccccc3)c2n1	0.03 µM	0.3 mg/kg
CCCc1nc(N)c2nc(O)n(Cc3ccccc3)c2n1	1 µM	3 mg/kg
Nc1ncnc2c1nc(O)n2CCc1ccccc1	> 10 µM	–
CCOc1nc(N)c2nc(O)n(Cc3ccccc3)c2n1	0.1 µM	0.3 mg/kg
CCCCNc1nc(N)c2nc(O)n(Cc3ccccc3)c2n1	0.1 µM	0.1 mg/kg
Cc1nc(N)c2nc(O)n(Cc3ccccc3)c2n1	1 µM	3 mg/kg
CCCSc1nc(N)c2nc(O)n(Cc3ccccc3)c2n1	0.01 µM	0.1 mg/kg
Nc1ncnc2c1nc(O)n2-c1ccccc1	> 10 µM	–
Nc1nc(N)c2nc(O)n(Cc3ccccc3)c2n1	10 µM	–
CCCOc1nc(N)c2nc(O)n(Cc3ccccc3)c2n1	0.01 µM	0.3 mg/kg
CCCCCOc1nc(N)c2nc(O)n(Cc3ccccc3)c2n1	0.01 µM	0.3 mg/kg
CCCCSc1nc(N)c2nc(O)n(Cc3ccccc3)c2n1	0.01 µM	0.3 mg/kg
Nc1nc(SCc2ccccc2)nc2c1nc(O)n2Cc1ccccc1	0.1 µM	> 1 mg/kg
CCCCOc1nc(N)c2[nH]c(=O)n(Cc3ccccc3)c2n1	0.001 µM	0.1 mg/kg
Nc1ncnc2[nH]c(O)nc12	> 10 µM	–
Nc1ncnc2c1nc(O)n2Cc1ccc(Cl)cc1	10 µM	30 mg/kg
Nc1ncnc2c1nc(Cl)n2Cc1ccccc1	> 10 µM	–
CC(C)Cn1cnc2c(N)nc3ccccc3c21 [IMIQUIMOD]	1 µM	3 mg/kg
Nc1nc(S)nc2c1nc(O)n2Cc1ccccc1	10 µM	–
COc1ccc(Cn2c(O)nc3c(N)ncnc32)cc1	10 µM	–
CCCC[S+]([O-])c1nc(N)c2nc(O)n(Cc3ccccc3)c2n1 (centres undefined)	0.01 µM	1 mg/kg
Nc1nc(-c2ccccc2)nc2c1nc(O)n2Cc1ccccc1	10 µM	> 30 mg/kg
